Entries after “also recorded” stand apart in the source; their conditions may differ. Like-named read-outs stand apart in the source and are kept apart here.
Experiments:
rat CB1R (rCB1R) = details: cited from earlier work; for selectivity vs CB2R: rCB1R vs CB2R
recombinant hCB1R = details: cited from earlier work
hCB1R = hCB1R (Homo sapiens, UniProt P21554); assay: Cellular cAMP assay, forskolin-stimulated, Flp-In-293 cells; assay type: cell-based; details: for potency relative to AEA, inhibition of forskolin-stimulated cAMP production: greater than the potency reported for AEA in this assay
Chain of hCB1R (P21554 whole entry): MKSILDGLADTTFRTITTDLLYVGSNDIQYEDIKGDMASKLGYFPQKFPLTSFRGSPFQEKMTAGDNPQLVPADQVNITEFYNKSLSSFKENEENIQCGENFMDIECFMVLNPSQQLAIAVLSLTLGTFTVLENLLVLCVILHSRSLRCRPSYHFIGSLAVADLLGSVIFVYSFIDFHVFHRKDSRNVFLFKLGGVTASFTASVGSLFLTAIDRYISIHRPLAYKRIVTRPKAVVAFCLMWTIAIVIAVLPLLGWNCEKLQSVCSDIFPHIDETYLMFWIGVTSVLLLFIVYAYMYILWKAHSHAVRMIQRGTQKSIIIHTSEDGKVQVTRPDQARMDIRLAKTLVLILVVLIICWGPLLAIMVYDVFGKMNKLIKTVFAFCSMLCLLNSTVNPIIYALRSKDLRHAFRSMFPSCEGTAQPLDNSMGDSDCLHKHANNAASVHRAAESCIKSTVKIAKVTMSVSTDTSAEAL

[1] = target: CB1R in mouse hippocampus (Mus musculus, UniProt P47746); assay: [^35S]GTPγS binding, mouse hippocampus membranes; assay type: biochemical; details: for EC50: read-out: EC50, stimulation of [^35S]GTPγS binding, n = 3–4
Chain of CB1R in mouse hippocampus (P47746 whole entry): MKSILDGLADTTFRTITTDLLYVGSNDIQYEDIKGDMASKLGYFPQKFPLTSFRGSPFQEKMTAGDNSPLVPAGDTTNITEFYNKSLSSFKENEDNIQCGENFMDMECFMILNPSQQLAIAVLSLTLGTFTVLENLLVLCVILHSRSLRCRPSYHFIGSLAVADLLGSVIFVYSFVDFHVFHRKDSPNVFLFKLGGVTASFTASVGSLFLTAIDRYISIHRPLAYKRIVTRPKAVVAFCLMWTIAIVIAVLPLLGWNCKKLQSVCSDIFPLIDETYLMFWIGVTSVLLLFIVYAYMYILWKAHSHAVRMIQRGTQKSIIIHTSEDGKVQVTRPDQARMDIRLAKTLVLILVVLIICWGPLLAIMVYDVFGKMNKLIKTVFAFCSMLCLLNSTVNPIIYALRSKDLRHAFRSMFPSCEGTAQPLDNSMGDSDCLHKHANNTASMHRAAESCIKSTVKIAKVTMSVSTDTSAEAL

hCB1R C7.38(382)S [2] = target: T1, hCB1R C7.38(382)S (Homo sapiens, UniProt P21554, C382S); assay: Covalent labeling assay; assay type: binding; details: C7.38(382)S mutant; 20 nM AM3677
T1 sequence (P21554 whole entry C382S): as the sequence (P21554 whole entry) above, with C382S counted along it
Method in brief: (§1)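 Flp-In-293 membranes stably expressing the Cys→Ser hCB1R mutant, at 0.8 mg/mL in TME-0.1% BSA, were preincubated with 20 nM test compound (controls without) at 30 °C for 1 h. Unbound probe was removed by 27 000g spins, TME-1% BSA washes (one 20 min at 30 °C) and TME washes.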

hCB1R C4.47(238)S [3] = target: T2, hCB1R C4.47(238)S (Homo sapiens, UniProt P21554, C238S); assay: Competition binding with [^3H]CP55,940, Flp-In-293 membranes; details: read-out: apparent Ki (95% CI); C4.47(238)S mutant; [^3H]CP55,940 0.75 nM
T2 sequence (P21554 whole entry C238S): as the sequence (P21554 whole entry) above, with C238S counted along it

hCB1R C1.55(139)S [4] = target: T3, hCB1R C1.55(139)S (Homo sapiens, UniProt P21554, C139S); assay: as above; details: read-out: apparent Ki (95% CI); C1.55(139)S mutant; [^3H]CP55,940 0.75 nM
T3 sequence (P21554 whole entry C139S): as the sequence (P21554 whole entry) above, with C139S counted along it

hCB1R C7.42(386)S [5] = target: T4, hCB1R C7.42(386)S (Homo sapiens, UniProt P21554, C386S); assay: Covalent labeling assay; assay type: binding; details: C7.42(386)S mutant; 20 nM AM3677
T4 sequence (P21554 whole entry C386S): as the sequence (P21554 whole entry) above, with C386S counted along it
Method in brief: as §1

hCB1R C7.38(382)S [6] = target: T1, hCB1R C7.38(382)S; assay: Competition binding with [^3H]CP55,940, Flp-In-293 membranes; details: read-out: apparent Ki (95% CI); C7.38(382)S mutant; [^3H]CP55,940 0.75 nM
[7] = tested on: Flp-In cells that were not transfected with CB1Rs; assay: Cellular cAMP assay, non-transfected control cells; assay type: cell-based; details: routine control; data not shown
hCB1R C7.42(386)S [8] = target: T4, hCB1R C7.42(386)S; assay: Competition binding with [^3H]CP55,940, Flp-In-293 membranes; details: read-out: apparent Ki (95% CI); C7.42(386)S mutant; [^3H]CP55,940 0.75 nM
[9] = Binding to membranes from nontransfected cells; details: membranes from nontransfected Flp-In-293 cells; data not shown
Method in brief: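 Membranes from non-transfected Flp-In-293 cells were prepared by cavitation and ultracentrifugation and resuspended in TME (25 mM Tris-HCl, 5 mM MgCl₂, 1 mM EDTA, pH 7.4). […] Filters were washed in ice-cold buffer and counted by scintillation.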

hCB1R C6.47(355)S [10] = target: T5, hCB1R C6.47(355)S (Homo sapiens, UniProt P21554, C355S); assay: Covalent labeling assay; assay type: binding; details: C6.47(355)S mutant; AM3677 10-fold apparent Ki
T5 sequence (P21554 whole entry C355S): as the sequence (P21554 whole entry) above, with C355S counted along it
Method in brief: as §1

hCB1R C4.47(238)S [11] = target: T2, hCB1R C4.47(238)S; assay: Covalent labeling assay; assay type: binding; details: C4.47(238)S mutant
Method in brief: as §1

hCB1R C6.47(355)S [12] = target: T5, hCB1R C6.47(355)S; assay: Competition binding with [^3H]CP55,940, Flp-In-293 membranes; details: read-out: apparent Ki (95% CI); C6.47(355)S mutant; [^3H]CP55,940 0.75 nM
hCB1R C1.55(139)S [13] = target: T3, hCB1R C1.55(139)S; assay: Covalent labeling assay; assay type: binding; details: C1.55(139)S mutant; 20 nM AM3677
Method in brief: as §1

[14] = target: hemagglutinin (HA)-tagged rCB1R (Rattus norvegicus, UniProt P20272); assay: CB1R internalization, HEK293 cells; assay type: cell-based; details: 30 min at 37 °C; best-fit sigmoidal curve
Chain of hemagglutinin (HA)-tagged rCB1R (P20272 whole entry): as the sequence (P47746 whole entry) above, with D95E counted along it

[15] = target: WT and Cys mutant hCB1R variants; assay: Saturation binding of [^3H]CP55,940, Flp-In-293 membranes; set-up: species or system human; details: average across all six hCB1R variants; mean ± SEM, n = 6

## CCCCC/C=C\C/C=C\C/C=C\C/C=C\CCCC(=O)NC1CC1 [ACPA, (5Z,8Z,11Z,14Z)-eicosa-5,8,11,14-tetraenoic acid cyclopropylamide]
Rat CB1R (rCB1R)
  selectivity vs CB2R: 60 to 300 fold
Rat CB1R (rCB1R); read-out: apparent Ki, rCB1R, [^3H]CP55,940 as competitive radioligand
  Ki: 2.2 to 2.7 nM
Recombinant hCB1R
  agonist type: full agonist
hCB1R
  potency relative to AEA, inhibition of forskolin-stimulated cAMP production: ~ 200 fold

## CCCCC/C=C\C/C=C\C/C=C\C/C=C\CCCC(=O)NCCO [AEA, arachidonoylethanolamide, reference compound]
Rat CB1R (rCB1R); rCB1R
  Ki: 61 nM
[1]; read-out: maximum response, [^35S]GTPγS binding
  Emax: 34 ± 1.5%

## O=C(CCC/C=C\C/C=C\C/C=C\C/C=C\CCCCCN=C=S)NC1CC1 [AM3677, 20-isothiocyanato-eciosa-5,8,11,14-tetraenoic acid cyclopropylamide]
hCB1R C7.38(382)S [2]
  degree of irreversible labeling: comparable to that displayed by WT hCB1R
hCB1R C4.47(238)S [3]
  Ki: 2.4 nM
Rat CB1R (rCB1R)
  selectivity vs CB2R: ~ 40 fold
Rat CB1R (rCB1R); rCB1R
  manner of binding: irreversible
hCB1R C1.55(139)S [4]
  Ki: 2.3 nM
hCB1R C7.42(386)S [5]
  degree of irreversible labeling: comparable to that displayed by WT hCB1R
hCB1R C7.38(382)S [6]
  Ki: 1.9 nM
[7]
  effect on cAMP in non-transfected cells: had no effect
hCB1R C7.42(386)S [8]
  Ki: 1.6 nM
[1]; more potent than AEA
  potency relative to AEA, [^35S]GTPγS binding: ~100 fold
[1]; more potent than CP55,940
  potency relative to CP55,940, [^35S]GTPγS binding: ~ 23 fold
[1]; mean ± SEM
  EC50: 50 ± 20 nM
[1]; relative to CP55,940 (maximum = response to 10 μM CP55,940), mean ± SEM, n = 3
  maximum response, [^35S]GTPγS binding: 32 ± 2.1%
[9]
  specific binding: No specific
hCB1R C6.47(355)S [10]
  effect of AM3677 preincubation on Bmax for [^3H]CP55,940 (irreversible binding): unaffected; also recorded: did not affect
hCB1R C4.47(238)S [11]; 20 nM AM3677
  degree of irreversible labeling: comparable to that displayed by WT hCB1R
hCB1R C4.47(238)S [11]; AM3677 at 10-fold its apparent Ki
  reduction of [^3H]CP55,940 specific binding (Bmax): at least 43%
hCB1R C6.47(355)S [12]
  Ki: 2.2 nM
hCB1R C1.55(139)S [13]
  degree of irreversible labeling: comparable to that displayed by WT hCB1R
hCB1R; at micromolar concentrations
  maximal efficacy, inhibition of forskolin-activated cAMP formation: ~ 60%
hCB1R
  potency relative to AEA, inhibition of forskolin-stimulated cAMP production: ~ 200 fold
hCB1R; read-out: IC50, inhibition of forskolin-activated cAMP formation, Flp-In-293 cells overexpressing hCB1R, 5 μM forskolin, mean ± SEM, n = 3
  IC50: 27.1 ± 2.2 nM
[14]
  maximum internalization: ~ 42%

## CCCCCCC(C)(C)c1ccc([C@@H]2C[C@H](O)CC[C@H]2CCCO)c(O)c1 [CP55,940, reference compound]
[1]; mean ± SEM
  EC50: 1100 ± 200 nM
[9]
  specific binding: No specific
[15]
  Kd: 5.4 ± 0.8 nM
